Tests used:
[1] = Antifungal activity against Paecilomyces lilacinus 05-200601 after 48 to 72 hrs; assay type: functional; settings: Purpureocillium lilacinum
In short: (§1)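 CLSI M38-A2 broth microdilution for molds in RPMI 1640 with L-glutamine and no bicarbonate, buffered with 0.165 M MOPS to pH 7.0. Compounds were dissolved in water and tested at 0.175–87.5 μM final, 35°C, up to 7 days. MIC was read visually as 100% inhibition versus growth control. For MFC, clear wells were plated on SDA and the lowest concentration with no colonies taken. Each isolate was run in duplicate, two independent experiments.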

Aspergillus flavus [2] = experiment: Antifungal activity against Aspergillus flavus ATCC 204304 after 48 to 72 hrs; assay type: functional
In short: (§2)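 MFC: after the MIC read, 30-μl aliquots from each well without visible growth were plated onto Sabouraud dextrose agar and incubated at 35°C. Reading was at 48–72 h for yeasts and up to 7 days for molds. MFC was the lowest concentration with no colonies.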

Lichtheimia corymbifera [3] = experiment: Antifungal activity against Absidia corymbifera 04-200170 after 24 to 72 hrs by broth microdilution method; assay type: functional
In short: (§3)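 Broth microdilution MIC per CLSI M27-A3 (yeasts) or M38-A2 (molds). RPMI 1640 with L-glutamine, without bicarbonate, buffered to pH 7.0 with 0.165 M MOPS. Final test range for the compounds was 0.175–87.5 μM. Incubation at 35°C with visual reading at 24–72 h. MIC was the lowest concentration giving 100% inhibition versus the growth control (azoles 50% or 100%, by organism). Each isolate was run in duplicate in two independent experiments.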

Lomentospora prolificans [4] = experiment: Antifungal activity against Scedosporium prolificans 05-203060 after 48 to 72 hrs; assay type: functional; in short: as §1
Candida parapsilosis [5] = experiment: Antifungal activity against Candida parapsilosis 04-202398 after 48 to 72 hrs; assay type: functional; settings: Lodderomyces parapsilosis
In short: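 CLSI M27-A3 broth microdilution for yeasts in RPMI 1640 with L-glutamine and no bicarbonate, buffered with 0.165 M MOPS to pH 7.0. Compounds were dissolved in water and tested at 0.175–87.5 μM final, 35°C. MIC was read visually at 24–72 h as 100% inhibition versus growth control. For MFC, 30 μl from clear wells went onto SDA at 35°C for 48–72 h, reading the lowest concentration without colonies. Duplicates, two independent runs.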

Aspergillus terreus [6] = experiment: Antifungal activity against Aspergillus terreus 05-202844 after 24 to 72 hrs by broth microdilution method; assay type: functional; in short: as §3
Pichia kudriavzevii [7] = experiment: Antifungal activity against Candida krusei […] after 48 to 72 hrs; assay type: functional; in short: as §2
Fusarium solani = experiment: Antifungal activity against Fusarium solani 04-203102 after 24 to 72 hrs by broth microdilution method; assay type: functional
In short: (§4)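 Mold isolates subcultured on potato dextrose agar, then tested by CLSI M38-A2 broth microdilution in RPMI 1640 (L-glutamine, no bicarbonate) buffered to pH 7.0 with 0.165 M MOPS. Compounds were dissolved in water and tested at a final 0.175–87.5 μM. Plates were incubated at 35°C. MIC was read visually as the lowest concentration giving 100% inhibition versus the growth control. Each isolate was run in duplicate in two independent experiments.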

Scedosporium apiospermum = experiment: Antifungal activity against Scedosporium apiospermum 05-203100 after 24 to 72 hrs by broth microdilution method; assay type: functional; in short: as §4
Candida parapsilosis [8] = experiment: Antifungal activity against Candida parapsilosis 04-202398 after 24 to 72 hrs by broth microdilution method; assay type: functional; settings: Lodderomyces parapsilosis; in short: as §3
Candida tropicalis = experiment: Antifungal activity against Candida tropicalis 04-202361 after 24 to 72 hrs by broth microdilution method; assay type: functional; in short: as §3
Aspergillus fumigatus [9] = experiment: Antifungal activity against Aspergillus fumigatus ATCC 204305 after 24 to 72 hrs by broth microdilution method; assay type: functional; in short: as §3
Nakaseomyces glabratus = experiment: Antifungal activity against Candida glabrata 04-202345 after 24 to 72 hrs by broth microdilution method; assay type: functional; in short: as §3
Aspergillus terreus [10] = experiment: Antifungal activity against Aspergillus terreus 05-202844 after 48 to 72 hrs; assay type: functional; in short: as §2
Lomentospora prolificans [11] = experiment: Antifungal activity against Scedosporium prolificans 05-203060 after 24 to 72 hrs by broth microdilution method; assay type: functional; in short: as §4
Pichia kudriavzevii [12] = experiment: Antifungal activity against Candida krusei ATCC 9258 after 24 to 72 hrs by broth microdilution method; assay type: functional; in short: as §3
[13] = tested on: Cryptococcus gattii species complex; experiment: Antifungal activity against Cryptococcus gattii 05-200122 after 24 to 72 hrs by broth microdilution method; assay type: functional, Cryptococcus bacillisporus; in short: as §3
Cryptococcus neoformans [14] = experiment: Antifungal activity against Cryptococcus neoformans ATCC 90112 after 24 to 72 hrs by broth microdilution method; assay type: functional; in short: as §3
Candida parapsilosis [15] = experiment: Antifungal activity against Candida parapsilosis ATCC 22019 after 24 to 72 hrs by broth microdilution method; assay type: functional; settings: Lodderomyces parapsilosis; in short: as §3
Candida albicans [16] = experiment: Antifungal activity against Candida albicans ATCC 10231 after 24 to 72 hrs by broth microdilution method; assay type: functional; in short: as §3
Aspergillus flavus [17] = experiment: Antifungal activity against Aspergillus flavus ATCC 204304 after 24 to 72 hrs by broth microdilution method; assay type: functional; in short: as §3
[18] = Antifungal activity against Exophiala jeanselmei 03-200268 after 24 to 72 hrs by broth microdilution method; assay type: functional; in short: as §3
Aspergillus fumigatus [19] = experiment: Antifungal activity against Aspergillus fumigatus ATCC 204305 after 48 to 72 hrs; assay type: functional; in short: as §1
[20] = tested on: Cunninghamella bertholletiae; experiment: Antifungal activity against Cunninghamella bertholletiae 99-12187 after 24 to 72 hrs by broth microdilution method; assay type: functional; in short: as §3
Rhizopus arrhizus = experiment: Antifungal activity against Rhizopus oryzae 05-203111 after 24 to 72 hrs by broth microdilution method; assay type: functional; in short: as §4
Exophiala spinifera = experiment: Antifungal activity against Exophiala spinifera 03-200803 after 24 to 72 hrs by broth microdilution method; assay type: functional; in short: as §4
Aspergillus fumigatus [21] = experiment: Antifungal activity against Aspergillus fumigatus 05-203114 after 48 to 72 hrs; assay type: functional; in short: as §1
Aspergillus flavus [22] = experiment: Antifungal activity against Aspergillus flavus 05-203758 after 48 to 72 hrs; assay type: functional; in short: as §1
Pichia kudriavzevii [23] = experiment: Antifungal activity against Candida krusei 04-202328 after 24 to 72 hrs by broth microdilution method; assay type: functional; in short: as §3
Lichtheimia corymbifera [24] = experiment: Antifungal activity against Absidia corymbifera 04-200170 after 48 to 72 hrs; assay type: functional; in short: as §1
Cryptococcus neoformans [25] = experiment: Antifungal activity against Cryptococcus neoformans 05-202523 after 24 to 72 hrs by broth microdilution method; assay type: functional; in short: as §3
Aspergillus flavus [26] = experiment: Antifungal activity against Aspergillus flavus 05-203758 after 24 to 72 hrs by broth microdilution method; assay type: functional; in short: as §3
Candida albicans [27] = experiment: Antifungal activity against Candida albicans ATCC 90028 after 24 to 72 hrs by broth microdilution method; assay type: functional; in short: as §3
[28] = Antifungal activity against Exophiala jeanselmei 03-200268 after 48 to 72 hrs; assay type: functional; in short: as §1
Aspergillus fumigatus [29] = experiment: Antifungal activity against Aspergillus fumigatus 05-203114 after 24 to 72 hrs by broth microdilution method; assay type: functional; in short: as §3
[30] = Antifungal activity against Paecilomyces lilacinus 05-200601 after 24 to 72 hrs by broth microdilution method; assay type: functional; settings: Purpureocillium lilacinum; in short: as §4
Pichia kudriavzevii [31] = experiment: Antifungal activity against Candida krusei ATCC 6258 after 24 to 72 hrs by broth microdilution method; assay type: functional; in short: as §3

Q: Which results are given for `CCCCCc1cc[n+](CCCCCCCCCCCC[n+]2ccc(CCCCC)c(CCCCC)c2)cc1CCCCC.[Cl-].[Cl-]`?
A: MFC [1]: 29.8 µg/mL; MFC (Aspergillus flavus [2]): 14.9 µg/mL; MIC (Lichtheimia corymbifera [3]): 14.9 µg/mL; MFC (Lomentospora prolificans [4]): 3.7 µg/mL; MFC (Candida parapsilosis [5]): 14.9 µg/mL; MIC (Aspergillus terreus [6]): 0.93 µg/mL; MFC (Pichia kudriavzevii [7]): 3.7 µg/mL; MIC (Fusarium solani): 14.9 µg/mL; MIC (Scedosporium apiospermum): 3.7 µg/mL; MIC (Candida parapsilosis [8]): 7.5 µg/mL; MIC (Candida tropicalis): 1.86 µg/mL; MIC (Aspergillus fumigatus [9]): 7.5 µg/mL; MIC (Nakaseomyces glabratus): 0.93 µg/mL; MFC (Aspergillus terreus [10]): 1.86 µg/mL; MIC (Lomentospora prolificans [11]): 1.86 µg/mL; MIC (Pichia kudriavzevii [12]): 1.86 µg/mL; MIC [13]: 1.86 µg/mL; MIC (Cryptococcus neoformans [14]): 1.86 µg/mL; MIC (Candida parapsilosis [15]): 1.86 µg/mL; MIC (Candida albicans [16]): 1.86 µg/mL; MIC (Aspergillus flavus [17]): 7.5 µg/mL; MIC [18]: 1.86 µg/mL; MFC (Aspergillus fumigatus [19]): 14.9 µg/mL; MIC [20]: 7.5 µg/mL; MIC (Rhizopus arrhizus): 1.86 µg/mL; MIC (Exophiala spinifera): 1.86 µg/mL; MFC (Aspergillus fumigatus [21]): 14.9 µg/mL; MFC (Aspergillus flavus [22]): 29.8 µg/mL; MIC (Pichia kudriavzevii [23]): 1.86 µg/mL; MFC (Lichtheimia corymbifera [24]): 27.8 µg/mL; MIC (Cryptococcus neoformans [25]): 7.5 µg/mL; MIC (Aspergillus flavus [26]): 14.9 µg/mL; MIC (Candida albicans [27]): 1.86 µg/mL; MFC [28]: 3.7 µg/mL; MIC (Aspergillus fumigatus [29]): 7.5 µg/mL; MIC [30]: 14.9 µg/mL; MIC (Pichia kudriavzevii [31]): 1.86 µg/mL
